# Publication PMC6543826 (Bioorganic chemistry, 2018)
# Where “and” joins values, the source holds several entries; their conditions need not be identical. Equal values may be shown once. Read-outs that look alike come from different tables or passages of the source.
# Tests used:
# ERK2 = ERK2 (Rattus norvegicus, UniProt P63086); assay: in vitro radioactive kinase assay, Ets-1 phosphorylation by ERK2; assay type: biochemical; conditions: 100 μM ATP /10mM Ets-1
# In short: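 Activated rat ERK2 (2 nM) was tested with His-Ets-1 (1–138) at 28–30 °C in HEPES pH 7.5 buffer with 11 mM MgCl2, BSA and 5% DMSO. Reactions were started with [γ-32P]ATP (10 or 100 μM).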
# OVCAR-8 = assay: cells; assay type: cell-based; conditions: OVCAR-8, 10^−5 M, 48 h
# T-47D = assay: cells; assay type: cell-based; conditions: T-47D, 10^−5 M, 48 h
# SNB-19 = assay: cells; assay type: cell-based; conditions: SNB-19, 10^−5 M, 48 h
# M14 = assay: cells; assay type: cell-based; conditions: M14, 10^−5 M, 48 h
# HOP-92 = assay: cells; assay type: cell-based; conditions: HOP-92, 10^−5 M, 48 h
# SK-MEL-2 = assay: cells; assay type: cell-based; conditions: SK-MEL-2, 10^−5 M, 48 h
# OVCAR-5 = assay: cells; assay type: cell-based; conditions: OVCAR-5, 10^−5 M, 48 h
# BT-549 = assay: cells; assay type: cell-based; conditions: BT-549, 10^−5 M, 48 h
# [1] = tested on: NCI-60 panel of tumor cell lines; conditions: for Average G%: average over tested NCI-60 cell lines, 10^−5 M (10 μM), 48 h
# OVCAR-3 = assay: cells; assay type: cell-based; conditions: OVCAR-3, 10^−5 M, 48 h
# HCT-15 = assay: cells; assay type: cell-based; conditions: HCT-15, 10^−5 M, 48 h
# MDA-MB-435 = assay: cells; assay type: cell-based; conditions: MDA-MB-435, 10^−5 M, 48 h
# SK-MEL-5 = assay: cells; assay type: cell-based; conditions: SK-MEL-5, 10^−5 M, 48 h
# NCI-H522 = assay: cells; assay type: cell-based; conditions: NCI-H522, 10^−5 M, 48 h
# UO-31 = assay: cells; assay type: cell-based; conditions: UO-31, 10^−5 M, 48 h
# MALME-3M = assay: cells; assay type: cell-based; conditions: MALME-3M, 10^−5 M, 48 h
# LOX IMVI = assay: cells; assay type: cell-based; conditions: 10^−5 M, 48 h
# UACC-62 = assay: cells; assay type: cell-based; conditions: UACC-62, 10^−5 M, 48 h
# KM 12 = assay: cells; assay type: cell-based; conditions: KM 12, 10^−5 M, 48 h
# NCI-H322M = assay: cells; assay type: cell-based; conditions: 10^−5 M, 48 h
# MDA-MB-468 = assay: cells; assay type: cell-based; conditions: MDA-MB-468, 10^−5 M, 48 h
# SR = assay: cells; assay type: cell-based; conditions: 10^−5 M, 48 h
# SNB-75 = assay: cells; assay type: cell-based; conditions: SNB-75, 10^−5 M, 48 h
# HCC-2998 = assay: cells; assay type: cell-based; conditions: HCC-2998, 10^−5 M, 48 h
# HOP-62 = assay: cells; assay type: cell-based; conditions: HOP-62, 10^−5 M, 48 h
# OVCAR-4 = assay: cells; assay type: cell-based; conditions: OVCAR-4, 10^−5 M, 48 h
# HL-60 (TB) = assay: cells; assay type: cell-based; conditions: HL-60(TB), 10^−5 M, 48 h
# CCRF-CEM = assay: cells; assay type: cell-based; conditions: 10^−5 M, 48 h
# RXF 393 = assay: cells; assay type: cell-based; conditions: RXF 393, 10^−5 M, 48 h
# SF-268 = assay: cells; assay type: cell-based; conditions: SF-268, 10^−5 M, 48 h
# RPMI-8226 = assay: cells; assay type: cell-based; conditions: RPMI-8226, 10^−5 M, 48 h
# A549/ATCC = assay: cells; assay type: cell-based; conditions: A549/ATCC, 10^−5 M, 48 h
# PC-3 = assay: cells; assay type: cell-based; conditions: PC-3, 10^−5 M, 48 h
# HCT-116 = assay: cells; assay type: cell-based; conditions: HCT-116, 10^−5 M, 48 h
# NCI-H23 = assay: cells; assay type: cell-based; conditions: NCI-H23, 10^−5 M, 48 h
# U251 = assay: cells; assay type: cell-based; conditions: U251, 10^−5 M, 48 h
# SN12C = assay: cells; assay type: cell-based; conditions: 10^−5 M, 48 h
# IGROV1 = assay: cells; assay type: cell-based; conditions: IGROV1, 10^−5 M, 48 h
# NCI-H460 = assay: cells; assay type: cell-based; conditions: NCI-H460, 10^−5 M, 48 h
# HT29 = assay: cells; assay type: cell-based; conditions: HT29, 10^−5 M, 48 h
# MOLT-4 = assay: cells; assay type: cell-based; conditions: MOLT-4, 10^−5 M, 48 h
# NCI-H226 = assay: cells; assay type: cell-based; conditions: NCI-H226, 10^−5 M, 48 h
# SK-MEL-28 = assay: cells; assay type: cell-based; conditions: SK-MEL-28, 10^−5 M, 48 h
# MCF7 = assay: cells; assay type: cell-based; conditions: MCF7, 10^−5 M, 48 h
# SK-OV-3 = assay: cells; assay type: cell-based; conditions: SK-OV-3, 10^−5 M, 48 h
# SF-539 = assay: cells; assay type: cell-based; conditions: SF-539, 10^−5 M, 48 h
# ACHN = assay: cells; assay type: cell-based; conditions: 10^−5 M, 48 h
# DU-145 = assay: cells; assay type: cell-based; conditions: DU-145, 10^−5 M, 48 h
# SF-295 = assay: cells; assay type: cell-based; conditions: SF-295, 10^−5 M, 48 h
# K-562 = assay: cells; assay type: cell-based; conditions: K-562, 10^−5 M, 48 h
# SW-620 = assay: cells; assay type: cell-based; conditions: SW-620, 10^−5 M, 48 h
# EKVX = assay: NCI-60 SRB screen, Non-small cell lung cancer; assay type: cell-based, human; conditions: 10^−5 M, 48 h
# A498 = assay: NCI-60 SRB screen, Renal cancer; assay type: cell-based, human; conditions: A498, 10^−5 M, 48 h
# [2] = ERK2 IC50 at 100 μM ATP /10mM Ets-1, Table 4
# ERK2, sequence (P63086 whole entry): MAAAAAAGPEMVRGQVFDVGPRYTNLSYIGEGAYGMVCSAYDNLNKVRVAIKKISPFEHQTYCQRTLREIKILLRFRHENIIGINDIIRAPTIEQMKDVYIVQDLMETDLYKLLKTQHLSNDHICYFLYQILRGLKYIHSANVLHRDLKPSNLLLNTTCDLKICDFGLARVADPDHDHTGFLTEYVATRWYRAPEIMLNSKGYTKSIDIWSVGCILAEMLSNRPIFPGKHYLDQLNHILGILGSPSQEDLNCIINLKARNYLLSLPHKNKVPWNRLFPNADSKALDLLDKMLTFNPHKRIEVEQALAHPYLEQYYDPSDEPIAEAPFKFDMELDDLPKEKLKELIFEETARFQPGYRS
structure (smiles),measurement,setting,value
"Cc1ccc2[nH]c(=O)c3c4c(oc3c2c1)C(=O)c1ccccc1C4=O [3d, 2-Methylnaphtho[2′,3′:4,5]furo[3,2-c]quinoline-6,7,12(5H)-trione]",IC50,ERK2; [2],59 ± 8.2 µM
"O=C1c2ccccc2C(=O)c2c1oc1c2c(=O)[nH]c2ccc(Br)cc21 [3c, 2-Bromonaphtho[2′,3′:4,5]furo[3,2-c]quinoline-6,7,12(5H)-trione]",IC50,ERK2; [2],> 100 µM
"CCn1c(=O)c2c(=O)c3c4c(oc3oc2c2ccccc21)C(=O)c1ccccc1C4=O [5b, 5-Ethyl-5H-naphthalen[2″,3″:4′,5′]furo[3′,2′:4′,5,6]pyrano[3,2-c]quinoline-6,7,8,13-tetraone]",Growth percent (G%),OVCAR-8,10.25%
same,Growth percent (G%),T-47D,85.06%
same,Growth percent (G%),SNB-19,90.17%
same,Growth percent (G%),M14,89.81%
same,Growth percent (G%),HOP-92,50.81%
same,Growth percent (G%),SK-MEL-2,79.89%
same,Growth percent (G%),OVCAR-5,117.77%
same,Growth percent (G%),BT-549,93.67%
same,Average G%,[1],65.81%
same,Growth percent (G%),OVCAR-3,−16.31%
same,Growth percent (G%),HCT-15,79.63%
same,Growth percent (G%),MDA-MB-435,95.88%
same,Growth percent (G%),SK-MEL-5,67.42%
same,Growth percent (G%),NCI-H522,65.5%
same,Growth percent (G%),UO-31,112.5%
same,Growth percent (G%),MALME-3M,112.5%
same,Growth percent (G%),LOX IMVI,32.39%
same,Growth percent (G%),UACC-62,63.95%
same,Growth percent (G%),KM 12,86.61%
same,Growth percent (G%),NCI-H322M,97.72%
same,Growth percent (G%),MDA-MB-468,−9.96%
same,Growth percent (G%),SR,80.76%
same,Growth percent (G%),SNB-75,119.73%
same,Growth percent (G%),HCC-2998,100.59%
same,Growth percent (G%),HOP-62,80.29%
same,Growth percent (G%),OVCAR-4,−99.52%
same,Growth percent (G%),HL-60 (TB),−18.8%
same,Growth percent (G%),CCRF-CEM,2.47%
same,Growth percent (G%),RXF 393,72.63%
same,Growth percent (G%),SF-268,84.32%
same,Growth percent (G%),RPMI-8226,33.49%
same,Growth percent (G%),A549/ATCC,82.36%
same,Growth percent (G%),PC-3,81.82%
same,Growth percent (G%),HCT-116,34.6%
same,Growth percent (G%),NCI-H23,66.79%
same,Growth percent (G%),U251,57.67%
same,Growth percent (G%),SN12C,106.07%
same,Growth percent (G%),IGROV1,68.31%
same,Growth percent (G%),NCI-H460,83.68%
same,Growth percent (G%),HT29,63.02%
same,Growth percent (G%),MOLT-4,−24.49%
same,IC50,"ERK2; read-out: ERK2 IC50 at 100 μM ATP /10mM Ets-1, Table 4",8.3 ± 1.5 µM
same,Growth percent (G%),NCI-H226,99.44%
same,Growth percent (G%),SK-MEL-28,106.96%
same,Growth percent (G%),MCF7,92.37%
same,Growth percent (G%),SK-OV-3,102.05%
same,Growth percent (G%),SF-539,89.92%
same,Growth percent (G%),ACHN,79.61%
same,Growth percent (G%),DU-145,42.4%
same,Growth percent (G%),SF-295,95.07%
same,Growth percent (G%),K-562,28.57%
same,Growth percent (G%),SW-620,73.47%
"Cn1c(=O)c2c3c(oc2c2ccccc21)C(=O)c1ccccc1C3=O [3e, 5-Methylnaphtho[2′,3′:4,5]furo[3,2-c]quinoline-6,7,12(5H)-trione]",Growth percent (G%),OVCAR-8,85.32%
same,Growth percent (G%),T-47D,9.70%
same,Growth percent (G%),SNB-19,93.29%
same,Growth percent (G%),M14,85.59%
same,Growth percent (G%),HOP-92,100.92%
same,Growth percent (G%),SK-MEL-2,92.64%
same,Growth percent (G%),OVCAR-5,119.92%
same,Growth percent (G%),EKVX,70.67%
same,Growth percent (G%),BT-549,77.38%
same,NCI Cytotoxicity Screening Average G%,"[1]; Table 4, 10 μM one-dose screen",74%
same,Average G%,[1],74% and 74.32%
same,Growth percent (G%),OVCAR-3,21.58%
same,Growth percent (G%),HCT-15,85.01%
same,Growth percent (G%),MDA-MB-435,103.73%
same,Growth percent (G%),SK-MEL-5,76.95%
same,Growth percent (G%),NCI-H522,50.55%
same,Growth percent (G%),UO-31,54.76%
same,Growth percent (G%),MALME-3M,113.45%
same,Growth percent (G%),LOX IMVI,76.59%
same,Growth percent (G%),UACC-62,77.03%
same,Growth percent (G%),KM 12,91.54%
same,Growth percent (G%),NCI-H322M,96.16%
same,Growth percent (G%),MDA-MB-468,−9.91%
same,Growth percent (G%),SNB-75,64.39%
same,Growth percent (G%),HCC-2998,101.82%
same,Growth percent (G%),HOP-62,81.77%
same,Growth percent (G%),OVCAR-4,4.38%
same,Growth percent (G%),CCRF-CEM,19.07%
same,Growth percent (G%),RXF 393,100.91%
same,Growth percent (G%),SF-268,95.35%
same,Growth percent (G%),RPMI-8226,51.06%
same,Growth percent (G%),A549/ATCC,81.67%
same,Growth percent (G%),PC-3,64.38%
same,Growth percent (G%),HCT-116,71.69%
same,Growth percent (G%),NCI-H23,78.33%
same,Growth percent (G%),U251,90.22%
same,Growth percent (G%),SN12C,81.84%
same,Growth percent (G%),IGROV1,68.65%
same,Growth percent (G%),NCI-H460,78.50%
same,Growth percent (G%),HT29,73.69%
same,Growth percent (G%),MOLT-4,2.39%
same,IC50,ERK2; [2],21 ± 5.6 µM
same,Growth percent (G%),NCI-H226,73.22%
same,Growth percent (G%),SK-MEL-28,111.89%
same,Growth percent (G%),MCF7,68.38%
same,Growth percent (G%),SK-OV-3,93.55%
same,Growth percent (G%),SF-539,97.17%
same,Growth percent (G%),ACHN,75.49%
same,Growth percent (G%),DU-145,90.97%
same,Growth percent (G%),K-562,68.79%
same,Growth percent (G%),A498,93.29%
same,Growth percent (G%),SW-620,86.24%
